Source: BindingDB's records for doi:10.1021/acs.jmedchem.5b01961 (Catabasis Pharmaceuticals, 2016)

Target: T1, Sterol regulatory element-binding protein 2 (Homo sapiens, UniProt Q12772)
T1 sequence (Q12772 whole entry): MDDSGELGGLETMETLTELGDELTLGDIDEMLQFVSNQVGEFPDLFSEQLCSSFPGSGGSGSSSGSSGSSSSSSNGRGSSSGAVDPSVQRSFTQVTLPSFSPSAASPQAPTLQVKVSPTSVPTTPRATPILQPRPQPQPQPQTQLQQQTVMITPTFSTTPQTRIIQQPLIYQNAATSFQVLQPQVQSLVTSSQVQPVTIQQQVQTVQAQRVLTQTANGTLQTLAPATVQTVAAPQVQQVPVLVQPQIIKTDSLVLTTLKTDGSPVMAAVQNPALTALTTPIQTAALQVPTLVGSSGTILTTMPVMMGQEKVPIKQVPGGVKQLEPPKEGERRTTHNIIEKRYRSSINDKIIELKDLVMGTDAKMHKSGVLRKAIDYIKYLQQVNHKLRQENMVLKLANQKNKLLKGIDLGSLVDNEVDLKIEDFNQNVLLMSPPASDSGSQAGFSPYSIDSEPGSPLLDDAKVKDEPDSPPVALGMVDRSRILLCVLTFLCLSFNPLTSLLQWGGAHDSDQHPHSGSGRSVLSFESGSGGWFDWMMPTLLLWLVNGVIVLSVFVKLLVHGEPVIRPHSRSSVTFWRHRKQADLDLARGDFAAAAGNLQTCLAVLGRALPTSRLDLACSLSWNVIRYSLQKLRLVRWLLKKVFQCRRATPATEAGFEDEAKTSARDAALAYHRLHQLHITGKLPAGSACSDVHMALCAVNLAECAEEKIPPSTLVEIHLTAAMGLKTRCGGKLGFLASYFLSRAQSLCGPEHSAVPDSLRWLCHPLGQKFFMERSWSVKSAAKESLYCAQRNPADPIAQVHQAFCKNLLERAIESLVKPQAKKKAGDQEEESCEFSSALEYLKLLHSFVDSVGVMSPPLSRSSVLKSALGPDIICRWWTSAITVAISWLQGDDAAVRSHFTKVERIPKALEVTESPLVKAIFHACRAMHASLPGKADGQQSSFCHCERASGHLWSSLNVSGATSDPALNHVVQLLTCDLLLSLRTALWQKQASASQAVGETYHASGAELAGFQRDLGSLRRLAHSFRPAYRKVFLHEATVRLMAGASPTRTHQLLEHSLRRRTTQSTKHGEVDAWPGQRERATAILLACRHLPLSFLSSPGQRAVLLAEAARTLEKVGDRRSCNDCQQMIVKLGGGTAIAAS
Test: Inhibition of SREBP2 in human HepG2 cells assessed as reduction of PCSK9 secretion after 16 hrs by ELISA
In short: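 HepG2 cells treated with compound; secreted PCSK9 in culture supernatants measured with a human-specific PCSK9 ELISA.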

For CC/C=C\C/C=C\C/C=C\C/C=C\C/C=C\CCCC(=O)NCCNC(=O)c1cccnc1, the IC50 was 17 µM.
